Measurements collected from several papers.
Protocols differ between the studies behind these lines.
Organism: Mycolicibacterium smegmatis
Read-out: microbial growth

SMILES | technique | strain | concentration | time | quantity | value
CO[C@H]1/C=C/O[C@@]2(C)Oc3c(C)c(O)c4c(O)c(c(/C=N/N5CCN(C)CC5)c(O)c4c3C2=O)NC(=O)/C(C)=C\C=C\[C@H](C)[C@H](O)[C@@H](C)[C@@H](O)[C@@H](C)[C@H](OC(C)=O)[C@@H]1C | disc diffusion |  | 15 µg/disc |  | inhibition zone | 14 mm
O=C(N[C@H](CO)[C@H](O)c1ccc([N+](=O)[O-])cc1)C(Cl)Cl |  | ATCC14468 |  |  | MIC90 | 125 µg/mL
Cc1nc2sc3ccccc3n2c1C(=O)N1CCN(Cc2cn(-c3cccc([N+](=O)[O-])c3)nn2)CC1 |  |  |  | 72 h | IC50 | 44.1 µM
CCCCCc1ccc(-c2c[nH]c(N)n2)cc1 |  | ATCC700084 MC^2155 |  | 48 h | MIC | 200 µM
NC1C2CC3CC(C2)CC1C3 (stereo not shown) |  |  |  | 48 h | IC50 | > 500 µM
COCCOc1ccc(-c2c[nH]c(N)n2)cc1 |  | ATCC700084 MC^2155 |  | 48 h | MIC | > 200 µM
Cc1nc2sc3ccccc3n2c1C(=O)N1CCN(Cc2cn(-c3cccc(Cl)c3)nn2)CC1 |  |  |  | 72 h | IC50 | 52.7 µM
CC(C)=CCC/C(C)=C/CNCCNC1C2CC3CC(C2)CC1C3 (stereo not shown) |  |  |  | 48 h | IC50 | 2.5 µM
O=C(O)CCCCCC1NC(=O)CS1 (racemic) |  | MC^2155 |  |  | MIC90 | 10 µM
Cc1nc2sc3ccccc3n2c1C(=O)N1CCN(CCn2cc(-c3ccc(C(C)(C)C)cc3)nn2)CC1 |  |  |  | 72 h | IC50 | 34.6 µM
COc1c(N2C[C@@H]3CCCN[C@@H]3C2)c(F)cc2c(=O)c(C(=O)O)cn(C3CC3)c12 |  | ATCC14468 |  |  | MIC90 | 0.12 µg/mL
Cc1nc2sccn2c1C(=O)N1CCN(CCn2cc(CSc3nc4ccccc4[nH]3)nn2)CC1 |  |  |  | 72 h | IC50 | 16.4 µM
NNC(=O)c1ccncc1 | resazurin | MC^2155 |  | 24 h | MIC | 5 µg/mL
